According to ChEMBL document CHEMBL1142069, “Caspofungin in combination with amphotericin B against Candida parapsilosis” (Antimicrob Agents Chemother, 2007):
Converted amounts (≈) assume the structure as drawn. The source made the active and inactive calls. The rule behind the calls is not given here.

Experiments:
Assay type in all cases: functional, organism-based
[1] = system: Candida parapsilosis; test: Growth inhibition of Candida parapsilosis after 24 hrs by broth dilution assay; conditions: Lodderomyces parapsilosis
Outline: (§1)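 CLSI-derived checkerboard broth microdilution in RPMI 1640 with 0.165 M MOPS, pH 7.0. Final ranges were AMB 0.03–2.0 µg/ml and CAS 0.03–64 µg/ml, alone or combined. Inoculum 1.0 x 10^3 to 5.0 x 10^3 CFU/ml (2x), 35°C in air. OD490 read at 24 and 48 h; IC50/IC90 taken as 50%/90% turbidity reduction versus control. Quintuplicate.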

[2] = system: Candida parapsilosis; test: Growth inhibition of Candida parapsilosis after 48 hrs by broth dilution assay; conditions: Lodderomyces parapsilosis; outline: as §1
[3] = system: Candida parapsilosis; test: Antifungal activity against Candida parapsilosis at 4 ug/ml after 24 hrs
Outline: (§2)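 Time-kill with C. parapsilosis strain no. 3. A 0.5 McFarland suspension was diluted 1:10 into MOPS-buffered RPMI 1640 with drug alone or combined, shaken at 35°C. Samples were taken at 0, 2, 6 and 24 h, serially diluted 10-fold and plated on Sabouraud dextrose agar. CFU counted after 48 h at 35°C; detection limit 20 CFU/ml. Triplicate.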

[4] = system: Candida parapsilosis; test: Fungistatic effect on Candida parapsilosis at 256 ug/ml after 24 hrs
[5] = system: Candida parapsilosis; test: Antifungal activity against Candida parapsilosis at 0.5 ug/ml after 24 hrs; outline: as §2

Row | Compound | IC50 [1] [µg/mL] | IC90 [1] [µg/mL] | IC50 [2] [µg/mL] | IC90 [2] [µg/mL] | Activity [3] | Activity [4] | Activity [5]
1 | CC[C@H](C)C[C@H](C)CCCCCCCCC(=O)N[C@H]1C[C@@H](O)[C@@H](NCCN)NC(=O)[C@@H]2[C@@H](O)CCN2C(=O)[C@H]([C@H](O)CCN)NC(=O)[C@H]([C@H](O)[C@@H](O)c2ccc(O)cc2)NC(=O)[C@@H]2C[C@@H](O)CN2C(=O)[C@H]([C@@H](C)O)NC1=O [CASPOFUNGIN] | 0.79 (≈ 0.723 µM) | 1.36 (≈ 1.24 µM) | 1.17 (≈ 1.07 µM) | 2.33 (≈ 2.13 µM) | inactive | Active | 
2 | C[C@@H]1[C@H](O)[C@@H](C)/C=C/C=C/C=C/C=C/C=C/C=C/C=C/[C@H](O[C@@H]2O[C@H](C)[C@@H](O)[C@H](N)[C@@H]2O)C[C@@H]2O[C@](O)(C[C@@H](O)C[C@@H](O)[C@H](O)CC[C@@H](O)C[C@@H](O)CC(=O)O[C@H]1C)C[C@H](O)[C@H]2C(=O)O [AMPHOTERICIN B] | 0.16 (≈ 0.173 µM) | 0.34 (≈ 0.368 µM) | 0.18 (≈ 0.195 µM) | 0.68 (≈ 0.736 µM) |  |  | inactive
